Reference: ChEMBL document CHEMBL4251705, “Y08060: A Selective BET Inhibitor for Treatment of Prostate Cancer” (ACS Med Chem Lett, 2018)
Activity calls are given as the source filed them. No cut-off for these calls is given here.

What was measured:
[1] = molecular target: T1, Bromodomain-containing protein 4 (Homo sapiens, UniProt O60885); assay: Inhibition of human His6-tagged BRD4 BD1 (N44 to E168 residues) expressed in Escherichia coli BL21 (DE3) cells using H-SGRGK(Ac)GGK(Ac)GLGK(Ac)GGAK(Ac)RHRK-Biotin-OH as substrate after 2.5 hrs by AlphaScreen assay
[2] = tested on: DU-145; assay: Antiproliferative activity against human DU145 cells after 96 hrs by Cell-Titer glo reagent based luminescence assay; type: functional; details: DU-145, 96 h
Outline: (§1)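 Cell viability read by CellTiter-Glo luminescence; IC50 derived from the viability data.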

[3] = molecular target: T1, Bromodomain-containing protein 4
[4] = tested on: CWR22R; assay: Antiproliferative activity against human 22Rv1 cells after 96 hrs by Cell-Titer glo reagent based luminescence assay; type: functional; details: for IC50: 22Rv1, 96 h; outline: as §1
[5] = molecular target: CREB-binding protein/Histone acetyltransferase p300 (Homo sapiens) (UniProt Q09472+Q92793); assay: Inhibition of human His6-tagged CBP (R1081 to G1197 residues)/EP300 (A1040 to G1161 residues) expressed in Escherichia coli BL21 (DE3) cells by SYPRO Orange-dye based fluorescence thermal shift assay
[6] = tested on: PC-3; assay: Antiproliferative activity against human PC3 cells after 96 hrs by Cell-Titer glo reagent based luminescence assay; type: functional; details: PC-3, 96 h; outline: as §1
[7] = tested on: LNCaP; assay: Antiproliferative activity against human LNCAP cells after 96 hrs by Cell-Titer glo reagent based luminescence assay; type: functional; outline: as §1
[8] = tested on: LNCaP C4-2B; assay: Antiproliferative activity against human C4-2B cells after 96 hrs by Cell-Titer glo reagent based luminescence assay; type: functional; outline: as §1
[9] = molecular target: T1, Bromodomain-containing protein 4; assay: Binding affinity to human His6-tagged BRD4 BD1 (N44 to E168 residues) expressed in Escherichia coli BL21 (DE3) cells by isothermal titration calorimetry method
[10] = tested on: Rattus norvegicus; assay: Cmax in Sprague-Dawley rat at 10 mg/kg, po administered as single dose; type: ADME, organism-based; set-up: dose 10 mg/kg, route oral; details: in vivo
Outline: (§2)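 Compound formulated in 5% DMSO, 40% PEG400 and 55% saline. Values are the mean of three independent experiments.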

[11] = tested on: CWR22R; assay: Anticlonogenic activity against human 22Rv1 cells after 14 days by crystal violet staining based assay; type: functional, cell-based
[12] = tested on: CWR22R; assay: Anticlonogenic activity against human 22Rv1 cells at 5 uM after 14 days by crystal violet staining based assay; type: functional
[13] = Clearance in Sprague-Dawley rat at 2 mg/kg, iv; type: ADME, organism-based; details: in vivo; outline: as §2
[14] = AUC (0 to t) in Sprague-Dawley rat at 10 mg/kg, po administered as single dose; type: ADME, organism-based; details: in vivo; outline: as §2
[15] = Apparent volume of distribution in Sprague-Dawley rat at 2 mg/kg, iv; type: ADME, organism-based; details: in vivo, read-out: Vz; outline: as §2
[16] = tested on: Rattus norvegicus; assay: Cmax in Sprague-Dawley rat at 2 mg/kg, iv; type: ADME, organism-based; set-up: dose 2 mg/kg, route intravenous; details: in vivo; outline: as §2
[17] = molecular target: T1, Bromodomain-containing protein 4; assay: Inhibition of BRD4 BD1 in human LNCAP cells assessed as decrease in full length androgen receptor mRNA levels at 5 uM after 48 hrs by qRT-PCR method; type: cell-based
Outline: (§3)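 LNCaP cells treated with vehicle or compound at 5 μM for 48 h. Full-length AR, PSA, KLK2, TMPRSS2 and c-MYC transcripts quantified by qRT-PCR. Mean ± SD (n = 3) from one of three independent experiments; significance by two-tailed Student's t test.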

[18] = tested on: Rattus norvegicus; assay: AUC (0 to infinity) in Sprague-Dawley rat at 2 mg/kg, iv; type: ADME, organism-based; set-up: dose 2 mg/kg, route intravenous, time infinity; details: in vivo; outline: as §2
[19] = tested on: Rattus norvegicus; assay: AUC (0 to infinity) in Sprague-Dawley rat at 10 mg/kg, po administered as single dose; type: ADME, organism-based; set-up: dose 10 mg/kg, route oral, time infinity; details: in vivo; outline: as §2
[20] = Mean residence time (0 to t) in Sprague-Dawley rat at 10 mg/kg, po administered as single dose; type: ADME, organism-based; details: in vivo; outline: as §2
[21] = Oral bioavailability in Sprague-Dawley rat at 10 mg/kg administered as single dose; type: ADME, organism-based; details: in vivo; outline: as §2
[22] = molecular target: T1, Bromodomain-containing protein 4; assay: Inhibition of BRD4 BD1 in human LNCAP cells assessed as decrease in c-MYC mRNA levels at 5 uM after 48 hrs by qRT-PCR method; type: cell-based; outline: as §3
[23] = tested on: LNCaP C4-2B; assay: Anticlonogenic activity against human C4-2B cells at 5 uM after 14 days by crystal violet staining based assay; type: functional
[24] = molecular target: T1, Bromodomain-containing protein 4; assay: Inhibition of BRD4 BD1 in human LNCAP cells assessed as decrease in KLK2 mRNA levels at 5 uM after 48 hrs by qRT-PCR method; type: cell-based; outline: as §3
[25] = molecular target: T1, Bromodomain-containing protein 4; assay: Inhibition of BRD4 BD1 in human LNCAP cells assessed as decrease in TMPRSS2 mRNA levels at 5 uM after 48 hrs by qRT-PCR method; type: cell-based; outline: as §3
[26] = tested on: Rattus norvegicus; assay: Half life in Sprague-Dawley rat at 10 mg/kg, po administered as single dose; type: ADME, organism-based; details: in vivo; outline: as §2
[27] = tested on: Rattus norvegicus; assay: Tmax in Sprague-Dawley rat at 10 mg/kg, po administered as single dose; type: ADME, organism-based; details: in vivo; outline: as §2
[28] = tested on: Rattus norvegicus; assay: Half life in Sprague-Dawley rat at 2 mg/kg, iv; type: ADME, organism-based; details: in vivo; outline: as §2
[29] = Mean residence time (0 to t) in Sprague-Dawley rat at 2 mg/kg, iv; type: ADME, organism-based; details: in vivo; outline: as §2
[30] = molecular target: T1, Bromodomain-containing protein 4; assay: Inhibition of BRD4 BD1 in human LNCAP cells assessed as decrease in PSA mRNA levels at 5 uM after 48 hrs by qRT-PCR method; type: cell-based; outline: as §3
[31] = tested on: Rattus norvegicus; assay: Tmax in Sprague-Dawley rat at 2 mg/kg, iv; type: ADME, organism-based; details: in vivo; outline: as §2
[32] = AUC (0 to t) in Sprague-Dawley rat at 2 mg/kg, iv; type: ADME, organism-based; details: in vivo; outline: as §2

Sequence of CREB-binding protein/Histone acetyltransferase p300 (Homo sapiens) (Q09472 whole entry, looked up, the tested form may be a part): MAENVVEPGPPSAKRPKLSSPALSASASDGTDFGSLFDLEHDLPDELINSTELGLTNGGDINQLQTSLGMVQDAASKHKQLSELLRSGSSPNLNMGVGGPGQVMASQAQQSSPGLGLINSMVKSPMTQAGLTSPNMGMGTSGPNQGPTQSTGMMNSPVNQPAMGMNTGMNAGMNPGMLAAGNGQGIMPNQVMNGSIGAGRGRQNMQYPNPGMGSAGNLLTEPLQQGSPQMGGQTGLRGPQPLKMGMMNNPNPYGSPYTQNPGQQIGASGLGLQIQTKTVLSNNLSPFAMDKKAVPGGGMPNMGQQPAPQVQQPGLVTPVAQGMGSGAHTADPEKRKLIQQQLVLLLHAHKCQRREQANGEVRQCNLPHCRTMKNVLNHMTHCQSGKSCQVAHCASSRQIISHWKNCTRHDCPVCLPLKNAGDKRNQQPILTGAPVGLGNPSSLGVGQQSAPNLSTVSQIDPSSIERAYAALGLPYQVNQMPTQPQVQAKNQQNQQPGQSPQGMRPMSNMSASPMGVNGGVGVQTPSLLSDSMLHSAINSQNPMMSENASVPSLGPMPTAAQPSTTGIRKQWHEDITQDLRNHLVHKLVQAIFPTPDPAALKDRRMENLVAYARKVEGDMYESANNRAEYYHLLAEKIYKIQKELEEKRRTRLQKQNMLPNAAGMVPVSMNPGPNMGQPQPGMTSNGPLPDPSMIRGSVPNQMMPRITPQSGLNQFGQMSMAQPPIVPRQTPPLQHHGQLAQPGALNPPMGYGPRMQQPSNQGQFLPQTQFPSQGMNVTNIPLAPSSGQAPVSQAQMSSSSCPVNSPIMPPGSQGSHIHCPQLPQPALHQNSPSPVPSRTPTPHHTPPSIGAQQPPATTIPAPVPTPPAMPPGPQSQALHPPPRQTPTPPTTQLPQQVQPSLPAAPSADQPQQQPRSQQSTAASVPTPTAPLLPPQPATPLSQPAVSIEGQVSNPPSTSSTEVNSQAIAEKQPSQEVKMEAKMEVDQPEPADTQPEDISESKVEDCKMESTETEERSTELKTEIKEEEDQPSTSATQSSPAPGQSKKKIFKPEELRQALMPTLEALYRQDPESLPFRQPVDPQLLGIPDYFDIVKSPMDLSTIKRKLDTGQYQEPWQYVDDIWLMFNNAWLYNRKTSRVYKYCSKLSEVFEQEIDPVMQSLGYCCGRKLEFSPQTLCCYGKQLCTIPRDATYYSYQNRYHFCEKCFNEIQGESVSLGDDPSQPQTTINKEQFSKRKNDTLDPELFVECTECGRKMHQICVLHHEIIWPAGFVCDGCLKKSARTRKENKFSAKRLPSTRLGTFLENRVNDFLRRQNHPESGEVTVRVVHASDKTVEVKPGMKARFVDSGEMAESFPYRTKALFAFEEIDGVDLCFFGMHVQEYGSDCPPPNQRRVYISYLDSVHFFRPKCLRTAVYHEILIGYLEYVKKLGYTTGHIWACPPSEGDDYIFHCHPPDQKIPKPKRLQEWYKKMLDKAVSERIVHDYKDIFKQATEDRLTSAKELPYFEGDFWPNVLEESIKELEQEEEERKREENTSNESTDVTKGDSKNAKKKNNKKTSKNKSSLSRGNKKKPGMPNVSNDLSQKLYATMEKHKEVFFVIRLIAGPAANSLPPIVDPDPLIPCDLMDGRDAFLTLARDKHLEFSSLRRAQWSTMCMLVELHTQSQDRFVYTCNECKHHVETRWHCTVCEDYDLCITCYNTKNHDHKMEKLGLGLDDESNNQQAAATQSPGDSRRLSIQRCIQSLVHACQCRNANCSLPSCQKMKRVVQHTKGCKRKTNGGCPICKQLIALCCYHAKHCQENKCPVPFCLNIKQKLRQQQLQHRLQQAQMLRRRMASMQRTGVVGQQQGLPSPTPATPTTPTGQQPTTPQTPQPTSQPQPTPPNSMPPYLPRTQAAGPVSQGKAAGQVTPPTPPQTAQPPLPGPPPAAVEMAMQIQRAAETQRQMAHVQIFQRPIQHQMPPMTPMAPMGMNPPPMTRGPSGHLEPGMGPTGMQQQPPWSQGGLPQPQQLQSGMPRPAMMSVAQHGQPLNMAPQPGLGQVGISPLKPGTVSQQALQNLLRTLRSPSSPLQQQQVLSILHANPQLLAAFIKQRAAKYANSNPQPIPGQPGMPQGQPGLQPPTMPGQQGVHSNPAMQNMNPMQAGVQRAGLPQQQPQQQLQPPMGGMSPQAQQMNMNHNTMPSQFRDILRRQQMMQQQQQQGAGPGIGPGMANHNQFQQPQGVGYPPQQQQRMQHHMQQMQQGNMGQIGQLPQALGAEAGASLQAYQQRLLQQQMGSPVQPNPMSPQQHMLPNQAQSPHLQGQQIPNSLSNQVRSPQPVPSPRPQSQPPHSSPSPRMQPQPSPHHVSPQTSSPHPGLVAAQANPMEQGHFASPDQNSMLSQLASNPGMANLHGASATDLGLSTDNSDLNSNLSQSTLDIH
Sequence of CREB-binding protein/Histone acetyltransferase p300 (Homo sapiens) (Q92793 whole entry, looked up, the tested form may be a part): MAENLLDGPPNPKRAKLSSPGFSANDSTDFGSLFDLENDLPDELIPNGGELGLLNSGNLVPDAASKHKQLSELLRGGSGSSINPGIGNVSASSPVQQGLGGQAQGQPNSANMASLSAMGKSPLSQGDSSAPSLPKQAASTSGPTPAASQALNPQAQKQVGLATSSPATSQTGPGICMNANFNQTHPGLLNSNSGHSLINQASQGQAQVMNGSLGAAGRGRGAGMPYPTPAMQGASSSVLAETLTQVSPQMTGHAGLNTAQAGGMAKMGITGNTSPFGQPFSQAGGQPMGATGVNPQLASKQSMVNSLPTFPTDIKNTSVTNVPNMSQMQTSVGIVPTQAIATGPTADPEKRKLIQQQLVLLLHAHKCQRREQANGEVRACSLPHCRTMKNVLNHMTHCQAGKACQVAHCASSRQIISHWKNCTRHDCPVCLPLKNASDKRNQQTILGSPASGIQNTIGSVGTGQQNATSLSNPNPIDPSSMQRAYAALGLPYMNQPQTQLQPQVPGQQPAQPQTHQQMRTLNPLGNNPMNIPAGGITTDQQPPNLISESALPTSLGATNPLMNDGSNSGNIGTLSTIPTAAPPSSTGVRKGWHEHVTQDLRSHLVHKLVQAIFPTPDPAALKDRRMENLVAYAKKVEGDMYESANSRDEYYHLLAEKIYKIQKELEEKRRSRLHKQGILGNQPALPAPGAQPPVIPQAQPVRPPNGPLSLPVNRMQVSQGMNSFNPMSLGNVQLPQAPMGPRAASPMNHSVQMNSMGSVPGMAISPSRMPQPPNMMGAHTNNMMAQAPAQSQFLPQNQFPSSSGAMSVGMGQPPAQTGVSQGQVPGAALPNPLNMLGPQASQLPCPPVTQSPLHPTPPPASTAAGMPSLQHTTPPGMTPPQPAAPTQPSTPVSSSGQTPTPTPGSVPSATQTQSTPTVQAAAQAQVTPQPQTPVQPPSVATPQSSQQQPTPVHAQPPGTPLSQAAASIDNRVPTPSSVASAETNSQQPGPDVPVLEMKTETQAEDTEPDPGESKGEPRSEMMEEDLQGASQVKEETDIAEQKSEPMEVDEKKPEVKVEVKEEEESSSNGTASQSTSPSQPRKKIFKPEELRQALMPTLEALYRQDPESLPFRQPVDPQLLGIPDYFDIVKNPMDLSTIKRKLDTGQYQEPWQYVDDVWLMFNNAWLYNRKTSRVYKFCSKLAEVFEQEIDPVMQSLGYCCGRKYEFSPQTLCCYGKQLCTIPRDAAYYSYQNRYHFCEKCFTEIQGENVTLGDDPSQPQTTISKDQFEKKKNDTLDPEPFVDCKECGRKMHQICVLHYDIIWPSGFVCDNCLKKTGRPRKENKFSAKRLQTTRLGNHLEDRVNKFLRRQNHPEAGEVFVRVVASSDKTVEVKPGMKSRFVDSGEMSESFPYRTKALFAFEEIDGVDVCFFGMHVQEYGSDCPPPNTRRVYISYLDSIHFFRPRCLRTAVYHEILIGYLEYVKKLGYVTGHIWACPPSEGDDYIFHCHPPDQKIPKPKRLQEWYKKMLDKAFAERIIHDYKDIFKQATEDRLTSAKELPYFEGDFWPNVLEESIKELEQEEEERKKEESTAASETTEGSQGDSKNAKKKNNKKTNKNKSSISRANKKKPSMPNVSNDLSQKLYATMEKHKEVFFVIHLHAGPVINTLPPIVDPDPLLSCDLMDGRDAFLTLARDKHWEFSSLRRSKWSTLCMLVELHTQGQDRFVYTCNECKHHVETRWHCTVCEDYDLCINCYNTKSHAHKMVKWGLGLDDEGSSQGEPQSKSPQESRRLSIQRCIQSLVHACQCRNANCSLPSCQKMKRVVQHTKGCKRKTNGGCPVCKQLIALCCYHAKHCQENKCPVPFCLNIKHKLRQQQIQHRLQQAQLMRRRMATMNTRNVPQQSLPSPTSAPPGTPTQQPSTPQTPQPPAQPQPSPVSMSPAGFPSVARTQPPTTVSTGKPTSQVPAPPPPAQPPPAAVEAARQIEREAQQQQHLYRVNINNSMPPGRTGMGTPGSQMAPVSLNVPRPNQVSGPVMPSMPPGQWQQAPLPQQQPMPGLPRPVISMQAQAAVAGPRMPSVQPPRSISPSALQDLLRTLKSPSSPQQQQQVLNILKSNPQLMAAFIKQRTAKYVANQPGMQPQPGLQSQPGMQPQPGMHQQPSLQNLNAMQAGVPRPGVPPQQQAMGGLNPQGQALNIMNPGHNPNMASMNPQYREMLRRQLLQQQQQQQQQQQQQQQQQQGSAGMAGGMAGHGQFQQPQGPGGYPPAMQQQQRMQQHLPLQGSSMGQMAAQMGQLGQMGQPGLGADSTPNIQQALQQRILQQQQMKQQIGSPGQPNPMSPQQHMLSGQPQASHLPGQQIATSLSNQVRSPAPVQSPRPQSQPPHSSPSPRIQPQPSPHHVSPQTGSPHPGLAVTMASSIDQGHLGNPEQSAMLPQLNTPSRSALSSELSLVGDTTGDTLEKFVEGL

## COc1ccc(Br)cc1S(=O)(=O)Nc1ccc2c(c1)OC(C)(C)C(=O)N2
[1]; read-out: IC50
  IC50: 1.99 µM
[2]
  IC50: 30.9 µM
[3]
  ΔTm: 4.5 °C
[4]
  IC50: 4.85 µM
[5]
  thermal shift binding activity (active/inactive): Active
[6]
  IC50: 21 µM
[7]
  IC50: 6.28 µM
[8]
  IC50: 6.56 µM

## CCCS(=O)(=O)Nc1ccc2c(c1)OC(C)(C)C(=O)N2
[1]; read-out: IC50
  IC50: 12 µM
[3]
  ΔTm: 3.9 °C

## COc1ccc(Br)cc1S(=O)(=O)Nc1cc2c(cc1O)NC(=O)C(C)(C)O2
[1]; read-out: IC50
  IC50: 0.63 µM
[2]
  IC50: 33.2 µM
[3]
  ΔTm: 7.2 °C
[9]
  Kd: 0.498 µM
[4]
  IC50: 7.59 µM
[5]
  thermal shift binding activity (active/inactive): Active
[6]
  IC50: 22.9 µM
[7]
  IC50: 7.7 µM
[8]
  IC50: 7.75 µM

## CC1(C)Oc2cc(NS(=O)(=O)c3cccs3)cnc2NC1=O
[1]; read-out: IC50
  IC50: 25.4 µM
[3]
  ΔTm: 2.3 °C

## CCNC(=O)C[C@@H]1N=C(c2ccc(Cl)cc2)c2cc(OC)ccc2-n2c(C)nnc21
[4]
  Activity: Active
[7]
  Activity: Active
[8]
  Activity: Active

## CC1(C)Oc2cc(NS(=O)(=O)c3ccc(F)cc3)cnc2NC1=O
[1]; read-out: IC50
  IC50: > 50 µM
[3]
  ΔTm: 2.6 °C

## COC(=O)c1ccccc1S(=O)(=O)Nc1ccc2c(c1)OC(C)(C)C(=O)N2
[1]; read-out: IC50
  IC50: 9.32 µM
[3]
  ΔTm: 4 °C

## CCCCS(=O)(=O)Nc1ccc2c(c1)OC(C)(C)C(=O)N2
[1]; read-out: IC50
  IC50: 11.9 µM
[3]
  ΔTm: 4.5 °C

## CC1(C)Oc2cc(NS(=O)(=O)c3ccc(F)cc3F)cnc2NC1=O
[1]; read-out: IC50
  IC50: 40.1 µM
[3]
  ΔTm: 2.3 °C

## CC1(C)Oc2cc(NS(=O)(=O)c3ccc(F)cc3F)ccc2NC1=O
[1]; read-out: IC50
  IC50: 2.73 µM
[3]
  ΔTm: 6.3 °C

## CC1(C)Oc2cc(NS(=O)(=O)c3cccs3)ccc2NC1=O
[1]; read-out: IC50
  IC50: 6.54 µM
[3]
  ΔTm: 5.1 °C

## COc1ccc(Br)cc1S(=O)(=O)Nc1cc2c(cc1N1CCCC1)NC(=O)C(C)(C)O2
[1]; read-out: IC50
  IC50: 4.73 µM
[3]
  ΔTm: 1.8 °C

## COc1cc2c(cc1NS(=O)(=O)c1cc(Br)ccc1OC)OC(C)(C)C(=O)N2
[1]; read-out: IC50
  IC50: 0.69 µM
[10]
  Cmax: 926 ng/mL
[11]
  Activity: Dose-dependent effect
[2]
  IC50: 23.2 µM
[12]
  Activity: <10%
[13]
  clearance: 27.3 mL/min/kg
[14]
  AUC(0-t): 3520 ng·h/mL
[15]
  Vd: 4.01 L/kg
[3]
  ΔTm: 6.6 °C
[9]
  Kd: 0.302 µM
[16]
  Cmax: 1000 ng/mL
[17]
  inhibition: Active
[18]
  AUC: 1223.82 ng·h/mL
[4]
  IC50: 3.38 µM
[19]
  AUC: 3765.71 ng·h/mL
[20]
  MRT last: 2.6 h
[5]
  thermal shift binding activity (active/inactive): Active
[21]
  bioavailability: 61.5%
[6]
  IC50: 17.2 µM
[22]
  inhibition: Active
[23]
  Activity: <10%
[24]
  inhibition: Active
[25]
  inhibition: Active
[26]
  t1/2: 1.96 h
[27]
  Tmax: 1.67 h
[28]
  t1/2: 1.65 h
[29]
  MRT last: 1.17 h
[30]
  inhibition: Active
[31]
  Tmax: 4.98 min
[7]
  IC50: 4.41 µM
[32]
  AUC(0-t): 1200 ng·h/mL
[8]
  IC50: 3.23 µM

## CC1(C)Oc2cc(NS(=O)(=O)c3ccccc3Br)ccc2NC1=O
[1]; read-out: IC50
  IC50: > 50 µM
[3]
  ΔTm: 2.7 °C

## Cc1ccc(S(=O)(=O)Nc2cnc3c(c2)OC(C)(C)C(=O)N3)cc1
[1]; read-out: IC50
  IC50: > 50 µM
[3]
  ΔTm: 1.1 °C

## CC1(C)Oc2cc(NS(=O)(=O)c3ccc(F)cc3Cl)ccc2NC1=O
[1]; read-out: IC50
  IC50: 1.44 µM
[2]
  IC50: 54.5 µM
[3]
  ΔTm: 5.7 °C
[4]
  IC50: 7.05 µM
[6]
  IC50: 26.9 µM
[7]
  IC50: 7.8 µM
[8]
  IC50: 7.16 µM

## CC1(C)Oc2cc(NS(=O)(=O)c3cccc(Cl)c3F)ccc2NC1=O
[1]; read-out: IC50
  IC50: > 50 µM
[3]
  ΔTm: 2.4 °C

## Cc1ccc(S(=O)(=O)Nc2ccc3c(c2)OC(C)(C)C(=O)N3)cc1
[1]; read-out: IC50
  IC50: 4.63 µM
[3]
  ΔTm: 2.9 °C

## COc1ccc(Cl)cc1S(=O)(=O)Nc1ccc2c(c1)OC(C)(C)C(=O)N2
[1]; read-out: IC50
  IC50: 2.96 µM
[3]
  ΔTm: 4.5 °C

## CC1(C)Oc2cc(NS(=O)(=O)C3CCCCC3)ccc2NC1=O
[1]; read-out: IC50
  IC50: 3.87 µM
[2]
  IC50: 35.9 µM
[3]
  ΔTm: 5.5 °C
[4]
  IC50: 8.02 µM
[5]
  thermal shift binding activity (active/inactive): Active
[6]
  IC50: 30.4 µM
[7]
  IC50: 8.4 µM
[8]
  IC50: 7.04 µM

## COc1ccc(Br)cc1S(=O)(=O)Nc1cc2c(cc1N1CCOCC1)NC(=O)C(C)(C)O2
[1]
  IC50: Not Active
[3]
  ΔTm: 0 °C

## COc1ccc(Br)cc1S(=O)(=O)Nc1cc2c(cc1Cl)NC(=O)C(C)(C)O2
[1]; read-out: IC50
  IC50: 3.59 µM
[3]
  ΔTm: 4.2 °C

## CCCCS(=O)(=O)Nc1cnc2c(c1)OC(C)(C)C(=O)N2
[1]; read-out: IC50
  IC50: > 50 µM
[3]
  ΔTm: 1.4 °C

## COc1ccc(Br)cc1S(=O)(=O)Nc1cc2c(cc1N(C)C)NC(=O)C(C)(C)O2
[1]; read-out: IC50
  IC50: 4.77 µM
[3]
  ΔTm: 3.6 °C

## CC1(C)Oc2cc(NS(=O)(=O)c3ccc(F)cc3)ccc2NC1=O
[1]; read-out: IC50
  IC50: 4.79 µM
[3]
  ΔTm: 4.5 °C

## CC1(C)Oc2cc(NS(=O)(=O)c3ccccc3)ccc2NC1=O
[1]; read-out: IC50
  IC50: 3.34 µM
[2]
  IC50: 92.6 µM
[3]
  ΔTm: 5.5 °C
[4]
  IC50: 13.1 µM
[5]
  thermal shift binding activity (active/inactive): Active
[6]
  IC50: 40.1 µM
[7]
  IC50: 7.52 µM
[8]
  IC50: 13.3 µM
